Series [1] can be described thus: (§1) Cmax in mouse at 10 mg/kg, po. Format: ADME, organism-based. Also on record: dose 10 mg/kg, route oral. The conditions noted are these: in vivo.
Series [2] is described as follows: (§2) Mean resident time in mouse at 10 mg/kg, po. The format is ADME, organism-based. Also on record: dose 10 mg/kg, route oral. The conditions noted are these: in vivo.
A short description of series [3]: (§3) Mean resident time in mouse at 1 mg/kg, iv. The format is ADME, organism-based. Also on record: dose 1 mg/kg, route intravenous. The conditions noted are these: in vivo.
Series [4] has as its system Mus musculus. As to the kind of experiment: Half life in mouse at 10 mg/kg, po. The following applies: in vivo. Format: ADME, organism-based. Also on record: dose 10 mg/kg, route oral.
The nature of series [5]: (§4) AUC (0 to infinity) in mouse at 1 mg/kg, iv. Format: ADME, organism-based, Plasma. Also on record: dose 1 mg/kg, route intravenous, time infinity. The conditions noted are these: plasma.
The nature of series [6]: Apparent oral clearance in mouse at 10 mg/kg, po. Format: ADME, organism-based. On the set-up: dose 10 mg/kg, route oral. The conditions noted are these: in vivo.
Series [7] in a line: (§5) AUC (0 to infinity) in mouse at 10 mg/kg, po. The conditions noted are these: plasma. On the set-up: time infinity, dose 10 mg/kg, route oral. The format is ADME, organism-based, Plasma.
Series [8] is described as follows: (§6) Tmax in mouse at 1 mg/kg, iv. The format is ADME, organism-based. On the set-up: dose 1 mg/kg, route intravenous. The conditions noted are these: in vivo.
A short description of series [9]: (§7) Apparent volume of distribution with respect to the bioavailability in mouse at 10 mg/kg, po. Format: ADME, organism-based. The following applies: in vivo, read-out: Vc/F.
Series [10] in a line: (§8) Tmax in mouse at 10 mg/kg, po. The format is ADME, organism-based. Also on record: dose 10 mg/kg, route oral. The following applies: in vivo.
A short description of series [11]: (§9) Volume of distribution at steady state in mouse at 1 mg/kg, iv. On the set-up: dose 1 mg/kg, route intravenous. Format: ADME, organism-based. The following applies: in vivo, read-out: Vdss.
A short description of series [12]: Clearance in mouse at 1 mg/kg, iv. The format is ADME, organism-based. On the set-up: dose 1 mg/kg, route intravenous. The conditions noted are these: in vivo.
The nature of series [13]: (§10) AUC(last) in mouse at 10 mg/kg, po. The format is ADME, organism-based, Plasma. Also on record: time 0 - last, dose 10 mg/kg, route oral. The conditions noted are these: plasma.
Series [14] deals with T1, Sodium/glucose cotransporter 2 (Homo sapiens, UniProt P31639).
T1 sequence (P31639 whole entry): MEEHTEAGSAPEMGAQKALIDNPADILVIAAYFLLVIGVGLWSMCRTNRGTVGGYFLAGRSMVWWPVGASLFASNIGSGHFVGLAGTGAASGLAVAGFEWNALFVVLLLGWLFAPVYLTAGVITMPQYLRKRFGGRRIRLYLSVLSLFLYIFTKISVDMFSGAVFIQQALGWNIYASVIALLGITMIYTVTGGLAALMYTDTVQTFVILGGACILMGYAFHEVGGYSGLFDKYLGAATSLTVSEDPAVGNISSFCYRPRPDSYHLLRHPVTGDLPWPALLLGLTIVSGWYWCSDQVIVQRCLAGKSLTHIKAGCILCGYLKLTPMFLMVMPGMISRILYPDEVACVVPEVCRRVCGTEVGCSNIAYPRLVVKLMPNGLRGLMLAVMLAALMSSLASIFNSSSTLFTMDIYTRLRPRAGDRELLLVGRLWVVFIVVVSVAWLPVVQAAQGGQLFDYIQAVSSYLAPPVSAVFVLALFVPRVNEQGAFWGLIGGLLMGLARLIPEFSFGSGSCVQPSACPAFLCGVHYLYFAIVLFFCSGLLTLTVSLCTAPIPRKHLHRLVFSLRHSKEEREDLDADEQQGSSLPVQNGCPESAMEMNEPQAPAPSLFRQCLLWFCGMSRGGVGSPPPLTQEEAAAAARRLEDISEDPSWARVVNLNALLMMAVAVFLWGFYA
The series is described as follows: Inhibition of human SGLT2 expressed in HEK293 cells assessed as inhibition of [14C]alpha-methylglucopyranoside uptake. Format: cell-based. The gist of the method: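 Cells stably expressing human SGLT2 were used to measure sodium-coupled uptake of [14C]α-methylglucopyranoside, a metabolically stable SGLT-specific glucose analogue. Uptake was measured across increasing compound concentrations, and IC50 was derived from the inhibition of uptake.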

Series [15] has as its system Mus musculus. The series is described as follows: Oral bioavailability in mouse at 10 mg/kg. The conditions noted are these: in vivo. Format: ADME, organism-based.
The subject of series [16] is Mus musculus. The series is described as follows: Apparent volume of distribution with respect to the bioavailability in mouse at 1 mg/kg, iv. The format is ADME, organism-based. The conditions noted are these: in vivo.
Series [17] can be described thus: (§11) Half life in mouse at 1 mg/kg, iv. The format is ADME, organism-based. The conditions noted are these: in vivo. Also on record: dose 1 mg/kg, route intravenous.
Series [18] has as its target T2, Sodium/glucose cotransporter 2 (Mus musculus, UniProt Q923I7).
T2 sequence (Q923I7 whole entry): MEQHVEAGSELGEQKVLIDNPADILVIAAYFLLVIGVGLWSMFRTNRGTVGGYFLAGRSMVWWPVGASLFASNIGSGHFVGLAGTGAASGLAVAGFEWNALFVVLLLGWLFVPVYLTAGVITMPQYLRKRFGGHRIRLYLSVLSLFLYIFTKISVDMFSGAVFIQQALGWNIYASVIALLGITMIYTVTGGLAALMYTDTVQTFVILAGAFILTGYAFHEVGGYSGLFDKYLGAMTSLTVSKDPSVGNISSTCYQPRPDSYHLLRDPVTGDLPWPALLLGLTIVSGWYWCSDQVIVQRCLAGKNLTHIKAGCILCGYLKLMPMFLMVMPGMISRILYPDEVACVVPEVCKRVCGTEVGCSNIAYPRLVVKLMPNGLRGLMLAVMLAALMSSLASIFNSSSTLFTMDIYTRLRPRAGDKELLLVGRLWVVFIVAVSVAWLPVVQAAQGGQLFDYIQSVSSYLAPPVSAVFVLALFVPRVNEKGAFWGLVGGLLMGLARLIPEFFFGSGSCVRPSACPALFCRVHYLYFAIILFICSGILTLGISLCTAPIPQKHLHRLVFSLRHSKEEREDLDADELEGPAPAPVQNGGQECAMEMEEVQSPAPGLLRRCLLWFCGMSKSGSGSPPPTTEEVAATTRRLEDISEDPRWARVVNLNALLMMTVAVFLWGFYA
The series is described as follows: Inhibition of mouse SGLT2-mediated [14C]alpha-methylglucopyranoside uptake by cell based assay.

The subject of series [19] is Mus musculus. The series is described as §1. On the set-up: dose 10 mg/kg, route oral. The format is ADME, organism-based. The conditions noted are these: in vivo.
The subject of series [20] is Mus musculus. The series is described as §2. The format is ADME, organism-based. On the set-up: dose 10 mg/kg, route oral. The conditions noted are these: in vivo.
Series [21] concerns Mus musculus. The description is as §3. Format: ADME, organism-based. Also on record: dose 1 mg/kg, route intravenous. The following applies: in vivo.
Series [22] deals with Mus musculus. The description is as §4. The format is ADME, organism-based, Plasma. On the set-up: dose 1 mg/kg, route intravenous, time infinity. The following applies: in vivo.
In series [23] the test system is Mus musculus. The description is as §5. Format: ADME, organism-based, Plasma. On the set-up: time infinity, dose 10 mg/kg, route oral. The following applies: in vivo.
In series [24] the test system is Mus musculus. The series is described as §6. The following applies: in vivo. On the set-up: dose 1 mg/kg, route intravenous. Format: ADME, organism-based.
Series [25] has as its system Mus musculus. The series is described as §7. Format: ADME, organism-based. The following applies: in vivo.
Series [26] relates to Mus musculus. Described as §8. Format: ADME, organism-based. The conditions noted are these: in vivo. On the set-up: dose 10 mg/kg, route oral.
In series [27] the test system is Mus musculus. Described as §9. The format is ADME, organism-based. Also on record: dose 1 mg/kg, route intravenous. The following applies: in vivo.
For series [28], the system named is Mus musculus. The description is as §10. The following applies: in vivo. Also on record: time 0 - last, dose 10 mg/kg, route oral. The format is ADME, organism-based, Plasma.
Series [29] relates to Mus musculus. Described as §11. The format is ADME, organism-based. On the set-up: dose 1 mg/kg, route intravenous. The conditions noted are these: in vivo.

pIC50: −log10 of the molar value.

What is called Cmax is the highest concentration seen after dosing. For orientation: MRT means a mean duration of stay, worked out from the concentration-time curve. For orientation: AUC(0-inf) means total exposure, with the tail of the curve extrapolated. A high value points to high exposure. In general, CL/F refers to clearance divided by bioavailability, as obtained after extravascular dosing. Usually Tmax stands for the time at which the peak concentration occurs. In general, clearance refers to the volume of plasma or blood freed of the substance per unit of time. High values mean efficient removal, low ones inefficient removal. For orientation: AUC(0-t) means exposure summed from dosing to a finite time, without extrapolation to infinity. Low values mean less exposure, high ones more exposure. One may read the pIC50 as −log10 of the IC50, conventionally taken in molar units. Usually half-life stands for the time needed for the level to fall by half in the phase considered. A lower half-life goes with fast loss. For the compound `CCOc1ccc(Cc2cc([C@@H]3OC(OC)[C@@H](O)[C@H](O)[C@H]3O)ccc2Cl)cc1` (mixture of isomers; 7a), the highest level in [1] (Cmax) was 4.38 µM. In addition, the MRT in series [2] turned out to be 4.6 h; in series [3] it was 1.62 h. The t1/2 in the series on Mus musculus [4] worked out at 2.76 h. Also, the AUC(0-inf) in series [5] came to 1.91 µM·h; in series [7], 11.7 µM·h. Besides, the CL/F in series [6] was found to be 35.4 mL/min/kg. Further, the Tmax in series [8] and in series [10] was 0.38 h throughout. Besides, the Vd/F in [9] worked out at 8.48 L/kg. In addition, in series [11], the Vd came to 1.98 L/kg. The compound further registered a clearance in series [12] of 22.5 mL/min/kg. The compound further registered an AUC(0-t) in series [13] of 8.19 µM·h. The pIC50 in [14] was 7.60; in series [18] it was 8.15. The same compound returned a F with Mus musculus [15] of 61.2%. Besides, the Vc/F in the series with Mus musculus [16] stood at 1.91 L/kg. This compound also showed a half-life in series [17] of 1.07 h.

For orientation: AUC means the area under the concentration-time curve, a measure of exposure. Low readings indicate less exposure, high ones more exposure. One may read the Vdss as a proportionality between amount in the body and measured concentration, not a real space. On to `CCOc1ccc(Cc2cc([C@@H]3OC(OC)[C@@H](O)[C@H](O)[C@H]3O)ccc2Cl)cc1` (mixture of isomers; 7c), for which the peak level in the series on Mus musculus [19] (Cmax) was 6.49 µM. Further, the MRT in the series on Mus musculus [20] is 8.44 h; in the series with Mus musculus [21], 1.77 h. Further, the t1/2 worked out at 6.96 h with Mus musculus [4] and 1.29 h with Mus musculus [29]. The AUC worked out at 1.481 µM·h in the series with Mus musculus [22], 17.458 µM·h with Mus musculus [23] and 16.191 µM·h in the series with Mus musculus [28]. For the same compound, the Tmax in the series on Mus musculus [24] and in the series on Mus musculus [26] was 0.25 h in each case. The Vc/F turned out to be 14.2 L/kg in the series on Mus musculus [25] and 3.08 L/kg in the series with Mus musculus [16]. Also, the Vdss in the series with Mus musculus [27] is 2.93 L/kg. Besides, the pIC50 was 7.85 in series [14] and 8.20 in series [18]. For the same compound, in the series on Mus musculus [15], the F was 100%.

Source of the values: ChEMBL document CHEMBL1156071, “Novel L-xylose derivatives as selective sodium-dependent glucose cotransporter 2 (SGLT2) inhibitors for the treatment of type 2 diabetes” (J Med Chem, 2009).
